This note sets out measurements from ChEMBL document CHEMBL2093137, “WHO-TDR NTD Screening”.

≈ marks a conversion by molar mass, not a printed value. Bounds are passed on as bounds.

The test system of series [1] is Trypanosoma cruzi. Put plainly: WHO-TDR: Chagas disease. It counts as functional, organism-based, Homo sapiens. The following applies: MRC5. In outline:
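Each IC50 reflects antiparasitic potency against intracellular amastigotes of Trypanosoma cruzi Tulahuen CL2 beta-galactosidase strain. These were cultured in MRC-5SV2 human lung fibroblasts and exposed to a 10,000-compound diverse Life Chemicals library screened according to published standard procedures with a reference drug as positive control.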

The subject of series [2] is Onchocerca ochengi. Put plainly: WHO-TDR: Onchocerciasis. It counts as functional. Also on record: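 at 12.5 µM on microfilariae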. In outline: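 Onchocerca ochengi or Onchocerca lienalis, animal pathogens used as surrogates for the human parasite, were screened as whole microfilariae against a 10,000-compound diverse library from Life Chemicals. The reported measures of activity are percent inhibition and IC50.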

In series [3] the test system is Plasmodium falciparum K1. Put plainly: WHO-TDR: Malaria. It counts as functional, organism-based, Homo sapiens. The note with it: Erythrocyte. In short, it runs like this:
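Whole-organism screen of a 10,000-compound diverse library from Life Chemicals, filtered for drug-likeness and reactive groups, against intra-erythrocytic Plasmodium falciparum K1 strain in human red blood cells. The assay followed previously published standard procedures, with a reference drug as positive control. Antiplasmodial potency is reported as IC50.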

Series [4] concerns Brugia malayi. Put plainly: WHO-TDR: Lymphatic Filariasis. Type of series: functional. Details: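 tested at 10 µM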. In short, it runs like this: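 Percent inhibition and IC50 describe activity against Brugia malayi microfilariae in a whole-organism screen. The screen used previously published standard procedures with reference drugs as positive controls. Compounds came from a diverse Life Chemicals library of 10,000, filtered for drug-likeness and reactive groups.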

Series [5] deals with Leishmania infantum. Put plainly: WHO-TDR: Leishmaniasis. It counts as functional, organism-based, Mus musculus. The following applies: Macrophage. In outline: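 Whole-organism screen of a 10,000-compound diverse library from Life Chemicals, filtered for drug-likeness and reactive groups, against intracellular amastigotes of Leishmania infantum MHOM/MA(BE)/67 in murine peritoneal macrophage host cells. The assay followed previously published standard procedures, with a reference drug as positive control. Antiparasitic potency is reported as IC50.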

Series [6] deals with Trypanosoma brucei brucei. Put plainly: WHO-TDR: Human African Trypanosomiasis (HAT). Type of series: functional, organism-based. The following applies: Squib-427. In outline:
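Whole-organism screen of a 10,000-compound diverse library from Life Chemicals, filtered for drug-likeness and reactive groups, against bloodstream forms of Trypanosoma brucei Squib 427 strain. The assay followed previously published standard procedures, with reference drugs as positive controls. Antiparasitic potency is reported as IC50.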

The subject of series [7] is Schistosoma mansoni. Put plainly: WHO-TDR: Schistosomiasis. It counts as functional. Details: concentration or dose not given beside the values. In outline:
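Larval and/or adult Schistosoma mansoni (Puerto Rican strain) were tested whole against 10,000 diverse compounds from Life Chemicals. The procedure was a previously published standard one, using a reference drug as positive control. Results are expressed as percent inhibition and IC50.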

The nature of series [8]: WHO-TDR: Cytotoxicity. It counts as toxicity, cell-based. The note with it: human, MRC5 cells.

Broadly, the IC50 is the midpoint of a concentration-inhibition curve. For orientation: % Inhibition means the share of the control response that was lost under treatment. Regarding `CS(=O)(=O)N1CCCCC1C(=O)Nc1nc2c(Cl)c(Cl)ccc2s1` (stereo unspecified), the IC50 in series [1], in series [3], in series [5], in series [6] and in series [8] was above 12.2 µg/mL each time. Besides, the “% Inhibition” value in series [2] was 100%; in series [4] it was 0%; in series [7], 0%.
Take `COc1ccc(OC)c2sc(N(CCCn3ccnc3)C(=O)COc3ccccc3)nc12`: the IC50 in series [1] is 4.77 µg/mL (≈ 10.5 µM); in series [3] it was 3.16 µg/mL (≈ 6.98 µM); in series [5], above 14.7 µg/mL; in series [6] it was 4.75 µg/mL (≈ 10.5 µM); in series [8], 4.9 µg/mL (≈ 10.8 µM). The “% Inhibition” value is listed as 100% in series [2], 0% in series [4] and 0% in series [7].
Regarding `COc1ccc(OC)c(Nc2c(C#N)cnc3ccc(Cl)cc23)c1`, the IC50 is 3.08 µg/mL (≈ 9.07 µM) in series [1]; above 11.3 µg/mL in series [3]; 0.365 µg/mL (≈ 1.07 µM) in series [5]; above 11.3 µg/mL in series [6]; 1.08 µg/mL (≈ 3.18 µM) in series [8]. For the same compound, the “% Inhibition” value in series [2] turned out to be 0%; in series [4], 20%; in series [7], 0%.
With `Cc1cc(C)cc(NC(=O)NCCNc2ccc(Nc3ccccn3)nn2)c1`, the IC50 was above 11.3 µg/mL in series [1]; above 11.3 µg/mL in series [3]; 0.367 µg/mL (≈ 0.972 µM) in series [5]; above 11.3 µg/mL in series [6]; above 11.3 µg/mL in series [8]. For the same compound, the “% Inhibition” value in series [2] stood at 100%; in series [4] it was 0%; in series [7], 0%.
With `CCCCC1CCC(C(=O)NCCn2nc(-c3ccncc3)ccc2=O)CC1` (stereo unspecified), the IC50 in series [1] was 6.12 µg/mL (≈ 16 µM); in series [3], above 11.5 µg/mL; in series [5] it was 0.371 µg/mL (≈ 0.97 µM); in series [6], above 11.5 µg/mL; in series [8], 11 µg/mL (≈ 28.7 µM). Further, the “% Inhibition” value in series [2], in series [4] and in series [7] was 0% throughout.
For the compound `COc1cccc(NC(=O)N2CCN(c3ccc(Nc4cc(C)ccn4)nn3)CC2)c1`, the IC50 in series [1] was above 12.6 µg/mL; in series [3] it was 9.16 µg/mL (≈ 21.8 µM); in series [5], above 12.6 µg/mL; in series [6], 5.21 µg/mL (≈ 12.4 µM); in series [8], above 12.6 µg/mL. Besides, the figures for the “% Inhibition” value in series [2], in series [4] and in series [7] were 100%, 0% and 0%, respectively.
For `CCc1ccc(S(=O)(=O)N2CCN(c3ccc(Nc4ccccn4)nn3)CC2)cc1`, the IC50 is above 12.7 µg/mL in series [1]; 2.8 µg/mL (≈ 6.6 µM) in series [3]; 0.412 µg/mL (≈ 0.97 µM) in series [5]; above 12.7 µg/mL in series [6]; above 12.7 µg/mL in series [8]. Also, the “% Inhibition” value in series [2], in series [4] and in series [7] was 0% in each case.
Consider `O=C(c1ccccc1)N1CCN(c2ccc(Nc3ccccn3)nn2)CC1`, for which the IC50 in series [1] was above 10.8 µg/mL; in series [3] it was above 10.8 µg/mL; in series [5] it was 0.35 µg/mL (≈ 0.971 µM); in series [6], above 10.8 µg/mL; in series [8], above 10.8 µg/mL. The “% Inhibition” value in series [2], in series [4] and in series [7] was 0% in each case.
On to `CC1Cc2ccccc2N1C(=O)Cc1csc(NC(=O)c2ccc[nH]c2=O)n1` (stereo unspecified), for which the IC50 in series [1], in series [3], in series [5], in series [6] and in series [8] was above 11.8 µg/mL in each case. Also, the results for the “% Inhibition” value in series [2], in series [4] and in series [7] were 50%, 20% and 100%, respectively.
In the case of `Cc1csc(NC(=O)CSc2nc(-c3ccccc3)c(N)s2)n1`, the IC50 was 7.18 µg/mL (≈ 19.8 µM) in series [1]; above 10.9 µg/mL in series [3]; 0.352 µg/mL (≈ 0.971 µM) in series [5]; above 10.9 µg/mL in series [6]; above 10.9 µg/mL in series [8]. For the same compound, the results for the “% Inhibition” value in series [2], in series [4] and in series [7] were 50%, 33.33% and 0%, respectively.
Regarding `NC(=O)CSc1nc(-c2ccccc2)c(NC(=O)c2cc3ccccc3o2)s1`, the IC50 in series [1], in series [3], in series [5], in series [6] and in series [8] was above 12.3 µg/mL in each case. Further, the entries for the “% Inhibition” value in series [2], in series [4] and in series [7] were 100%, 33.33% and 25%, respectively.
With `CCOC(=O)N1CCc2nc(NC(=O)CCCS(=O)(=O)c3ccc(F)cc3)sc2C1`, the IC50 was above 13.7 µg/mL in series [1]; 6.65 µg/mL (≈ 14.6 µM) in series [3]; above 13.7 µg/mL in series [5]; above 13.7 µg/mL in series [6]; above 13.7 µg/mL in series [8]. In addition, the figures for the “% Inhibition” value in series [2], in series [4] and in series [7] were 100%, 0% and 0%, respectively.
Turning to `O=C(Cc1cccs1)N1CCN(c2nccn2-c2cccc(Cl)c2)CC1`, the IC50 was 7.14 µg/mL (≈ 18.5 µM) in series [1]; 12 µg/mL (≈ 31.1 µM) in series [3]; 0.411 µg/mL (≈ 1.06 µM) in series [5]; 4.77 µg/mL (≈ 12.3 µM) in series [6]; above 12.7 µg/mL in series [8]. Also, the “% Inhibition” value in series [2] is on record as 50%; in series [4], 0%; in series [7], 0%.
Turning to `O=C(Cc1csc(NC(=O)c2ccc[nH]c2=O)n1)NCc1ccncc1`, the IC50 in series [1], in series [3], in series [5], in series [6] and in series [8] was above 11.1 µg/mL each time. Besides, the “% Inhibition” value in series [2] is 0%; in series [4] it was 20%; in series [7], 100%.
Take `O=C(CSc1ccc(F)cc1)N(CCCn1ccnc1)c1nc2c(F)cccc2s1`: the IC50 in series [1] was 5.11 µg/mL (≈ 11.5 µM); in series [3], 2.13 µg/mL (≈ 4.8 µM); in series [5], above 14.4 µg/mL; in series [6] it was 4.62 µg/mL (≈ 10.4 µM); in series [8], above 14.4 µg/mL. In addition, the “% Inhibition” value in series [2] is on record as 100%; in series [4] it was 0%; in series [7], 0%.
With `CCOC(=O)c1sc(-c2ccccc2)cc1NC(=O)c1ccnn1C`, the IC50 in series [1] is above 10.7 µg/mL; in series [3], above 10.7 µg/mL; in series [5], 0.345 µg/mL (≈ 0.971 µM); in series [6], above 10.7 µg/mL; in series [8] it was above 10.7 µg/mL. In addition, the “% Inhibition” value in series [2], in series [4] and in series [7] was 0% in each case.
With `O=C(C1CCCC1)N1CCN(c2ccc(-c3ccccn3)nn2)CC1`, the 50% inhibitory concentration (IC50) in series [1] was 1.19 µg/mL (≈ 3.52 µM); in series [3], 4.13 µg/mL (≈ 12.3 µM); in series [5] it was 0.328 µg/mL (≈ 0.972 µM); in series [6] it was 3.2 µg/mL (≈ 9.49 µM); in series [8], 4.9 µg/mL (≈ 14.5 µM). Also, the results for the “% Inhibition” value in series [2], in series [4] and in series [7] were 0%, 33.33% and 41.7%, respectively.
Regarding `CCc1ccc2nc(N(CCCn3ccnc3)C(=O)C3COc4ccccc4O3)sc2c1` (stereo unspecified), the IC50 was 1.22 µg/mL (≈ 2.73 µM) in series [1]; 0.363 µg/mL (≈ 0.809 µM) in series [3]; 4.71 µg/mL (≈ 10.5 µM) in series [5]; 4.71 µg/mL (≈ 10.5 µM) in series [6]; 4.4 µg/mL (≈ 9.81 µM) in series [8]. Also, the results for the “% Inhibition” value in series [2], in series [4] and in series [7] were 100%, 0% and 0%, respectively.
As to `COc1cc(C)ccc1S(=O)(=O)NCCCn1nc(-c2ccc(F)cc2)ccc1=O`, the IC50 was above 12.9 µg/mL in series [1]; above 12.9 µg/mL in series [3]; above 12.9 µg/mL in series [5]; above 12.9 µg/mL in series [6]; 10 µg/mL (≈ 23.2 µM) in series [8]. Further, the results for the “% Inhibition” value in series [2], in series [4] and in series [7] were 100%, 0% and 0%, respectively.
Consider `O=C(c1ccc(Br)o1)C1C(=O)N(c2ccccc2)N=C1c1ccccc1` (stereo unspecified), for which the IC50 in series [1] is 5.34 µg/mL (≈ 13.1 µM); in series [3], above 12.3 µg/mL; in series [5], above 12.3 µg/mL; in series [6], 4.44 µg/mL (≈ 10.8 µM); in series [8], above 12.3 µg/mL. The “% Inhibition” value in series [2] is 100%; in series [4], 0%; in series [7] it was 0%.
For the compound `O=C(c1cccc(F)c1)N(CCCn1ccnc1)c1nc2ccc(F)cc2s1`, the IC50 is 3.32 µg/mL (≈ 8.33 µM) in series [1]; 0.745 µg/mL (≈ 1.87 µM) in series [3]; above 13 µg/mL in series [5]; 4.17 µg/mL (≈ 10.5 µM) in series [6]; above 13 µg/mL in series [8]. Moreover, the “% Inhibition” value in series [2] is reported as 100%; in series [4], 0%; in series [7], 0%.
Take `O=C(CC1CCCC1)N1CCN(c2ccc(-c3ccccn3)nn2)CC1`: the IC50 in series [1] is 0.466 µg/mL (≈ 1.33 µM); in series [3] it was 0.731 µg/mL (≈ 2.08 µM); in series [5], 0.341 µg/mL (≈ 0.97 µM); in series [6], 0.409 µg/mL (≈ 1.16 µM); in series [8] it was 5.57 µg/mL (≈ 15.9 µM). In addition, the “% Inhibition” value in series [2] is 0%; in series [4], 33.33%; in series [7] it was 33.3%.
